Assay results reported in paper PMC3174055 (Biochemical Journal, 2011).
pIC50: −log10 of the molar value. “And” between values parts separate entries of the source, which are not always exact repeats. Identical values can stand only once.

How the values were obtained:
[1] = system: phosphorylation of Akt/PKB (Ser473, Thr308); assay: Insulin-stimulated activation of Akt/PKB in cell lines, Western blotting; format: cell-based; conditions: for inhibition of insulin-stimulated phosphorylation of Akt/PKB Ser473 and Thr308: cell lines that lack the H1047R mutation, drug 15 min, then 500 nM insulin 5 min; for inhibition of insulin-stimulated activation of Akt/PKB: MCF7 cells
How it was run: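 Cells serum-starved overnight, then exposed to test compound or DMSO vehicle for 15 min and stimulated with 500 nM insulin for 5 min. Lysates separated by SDS/PAGE, 20 μg protein per lane except T47D, SK-OV-3 and MCF7, and Western blotted for Akt/PKB phosphorylation.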

[2] = system: panel of 110 protein kinases; assay: Protein kinase profiling, panel of 110 protein kinases; format: biochemical; conditions: 10 μM, Supplementary Figure S1
[3] = system: Akt/PKB activation in PTEN-deficient cell lines; conditions: cited from earlier work
p110α E545K = p110α E545K (Homo sapiens, UniProt P42336, E545K); assay: PI3K; format: biochemical; conditions: read-out: IC50 against p110α E545K; HTRF assay
Chain of p110α E545K (P42336 whole entry E545K): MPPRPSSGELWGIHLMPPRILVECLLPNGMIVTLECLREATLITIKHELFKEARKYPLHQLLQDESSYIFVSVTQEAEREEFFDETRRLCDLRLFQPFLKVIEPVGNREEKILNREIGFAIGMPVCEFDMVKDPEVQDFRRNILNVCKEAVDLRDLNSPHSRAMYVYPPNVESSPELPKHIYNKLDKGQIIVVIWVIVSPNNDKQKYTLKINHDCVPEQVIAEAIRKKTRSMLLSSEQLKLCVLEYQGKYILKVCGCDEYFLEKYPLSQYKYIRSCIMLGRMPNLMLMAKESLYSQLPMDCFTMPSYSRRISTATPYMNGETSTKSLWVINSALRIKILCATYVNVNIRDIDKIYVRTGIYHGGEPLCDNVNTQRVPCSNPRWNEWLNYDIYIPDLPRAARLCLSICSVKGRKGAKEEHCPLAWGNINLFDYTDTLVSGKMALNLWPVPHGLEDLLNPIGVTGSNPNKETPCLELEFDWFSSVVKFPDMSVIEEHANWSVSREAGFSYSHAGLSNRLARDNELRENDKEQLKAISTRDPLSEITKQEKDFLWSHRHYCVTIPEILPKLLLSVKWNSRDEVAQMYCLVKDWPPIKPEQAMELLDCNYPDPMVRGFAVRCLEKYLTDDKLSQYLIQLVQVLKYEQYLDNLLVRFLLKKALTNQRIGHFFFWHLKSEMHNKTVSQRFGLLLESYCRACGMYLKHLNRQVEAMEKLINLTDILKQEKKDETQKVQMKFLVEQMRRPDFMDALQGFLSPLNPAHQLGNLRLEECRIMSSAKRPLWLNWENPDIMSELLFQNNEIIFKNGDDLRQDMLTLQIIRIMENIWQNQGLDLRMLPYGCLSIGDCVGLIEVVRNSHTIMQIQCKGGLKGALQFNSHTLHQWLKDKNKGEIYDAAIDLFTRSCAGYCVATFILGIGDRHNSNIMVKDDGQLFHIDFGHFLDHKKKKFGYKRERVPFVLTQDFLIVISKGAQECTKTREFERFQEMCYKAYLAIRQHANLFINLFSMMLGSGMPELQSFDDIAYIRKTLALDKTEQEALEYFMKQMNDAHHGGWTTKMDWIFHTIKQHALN
Chain of p110α E545K (P27986 whole entry partner): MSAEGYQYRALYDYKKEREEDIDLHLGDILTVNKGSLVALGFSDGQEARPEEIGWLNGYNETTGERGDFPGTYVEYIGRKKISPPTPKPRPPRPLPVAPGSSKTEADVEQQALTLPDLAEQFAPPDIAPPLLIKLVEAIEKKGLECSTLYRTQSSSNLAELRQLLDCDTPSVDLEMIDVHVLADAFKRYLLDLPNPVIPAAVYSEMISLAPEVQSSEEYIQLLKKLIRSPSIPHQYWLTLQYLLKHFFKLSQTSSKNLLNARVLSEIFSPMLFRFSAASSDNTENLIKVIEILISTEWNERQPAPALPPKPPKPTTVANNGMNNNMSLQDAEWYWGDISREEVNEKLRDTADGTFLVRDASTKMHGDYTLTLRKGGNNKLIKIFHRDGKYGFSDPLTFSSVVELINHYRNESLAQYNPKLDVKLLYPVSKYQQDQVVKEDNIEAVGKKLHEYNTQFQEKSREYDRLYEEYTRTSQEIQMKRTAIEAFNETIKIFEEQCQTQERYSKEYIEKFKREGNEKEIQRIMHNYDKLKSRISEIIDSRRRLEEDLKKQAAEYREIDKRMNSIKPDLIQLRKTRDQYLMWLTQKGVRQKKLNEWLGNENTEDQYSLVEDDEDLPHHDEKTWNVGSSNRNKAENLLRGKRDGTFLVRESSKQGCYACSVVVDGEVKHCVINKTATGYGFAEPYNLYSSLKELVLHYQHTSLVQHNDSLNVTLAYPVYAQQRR

p110γ = p110γ (Homo sapiens, UniProt P48736); assay: PI3K; format: biochemical; conditions: read-out: IC50 against p110γ; HTRF assay
Chain of p110γ (P48736 whole entry): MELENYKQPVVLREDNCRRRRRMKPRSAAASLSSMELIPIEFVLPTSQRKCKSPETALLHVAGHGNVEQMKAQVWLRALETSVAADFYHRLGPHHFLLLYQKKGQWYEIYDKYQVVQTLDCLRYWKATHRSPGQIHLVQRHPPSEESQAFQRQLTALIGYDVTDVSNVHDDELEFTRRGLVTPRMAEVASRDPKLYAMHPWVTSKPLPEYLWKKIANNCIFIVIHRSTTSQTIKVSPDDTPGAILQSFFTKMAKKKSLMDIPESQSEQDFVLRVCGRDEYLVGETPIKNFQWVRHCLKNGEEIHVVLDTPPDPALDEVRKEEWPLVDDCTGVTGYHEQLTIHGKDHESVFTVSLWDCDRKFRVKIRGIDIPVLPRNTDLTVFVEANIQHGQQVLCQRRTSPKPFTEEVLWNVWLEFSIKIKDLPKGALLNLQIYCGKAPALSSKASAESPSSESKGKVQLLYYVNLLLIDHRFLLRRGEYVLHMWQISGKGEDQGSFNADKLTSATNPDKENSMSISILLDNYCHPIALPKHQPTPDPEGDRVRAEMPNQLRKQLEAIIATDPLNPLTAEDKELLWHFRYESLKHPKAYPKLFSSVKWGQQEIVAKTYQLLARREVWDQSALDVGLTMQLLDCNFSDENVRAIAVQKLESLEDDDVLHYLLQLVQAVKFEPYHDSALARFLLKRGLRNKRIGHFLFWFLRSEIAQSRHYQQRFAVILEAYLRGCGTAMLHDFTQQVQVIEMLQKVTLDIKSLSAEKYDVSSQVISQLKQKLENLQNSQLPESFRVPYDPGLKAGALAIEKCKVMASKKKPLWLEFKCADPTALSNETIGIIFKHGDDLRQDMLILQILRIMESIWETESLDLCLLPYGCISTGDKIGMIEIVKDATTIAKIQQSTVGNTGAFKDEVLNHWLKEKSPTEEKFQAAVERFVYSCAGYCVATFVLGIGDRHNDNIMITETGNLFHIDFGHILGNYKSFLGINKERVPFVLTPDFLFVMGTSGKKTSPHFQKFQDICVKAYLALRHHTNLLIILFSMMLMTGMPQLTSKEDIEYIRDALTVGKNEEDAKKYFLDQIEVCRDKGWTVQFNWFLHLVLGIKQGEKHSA

p110α H1047R = p110α H1047R (Homo sapiens, UniProt P42336, H1047R); assay: PI3K; format: biochemical; conditions: read-out: IC50 against p110α H1047R; HTRF assay
Chain of p110α H1047R (P42336 whole entry H1047R): as the sequence (P42336 whole entry E545K) above, with K545E, H1047R counted along it
Chain of p110α H1047R (P27986 whole entry partner): as the sequence (P27986 whole entry partner) above

p110α = p110α (Homo sapiens, UniProt P42336); assay: PI3K; format: biochemical; conditions: read-out: IC50 against p110α; HTRF assay
Chain of p110α (P42336 whole entry): as the sequence (P42336 whole entry E545K) above, with K545E counted along it
Chain of p110α (P27986 whole entry partner): as the sequence (P27986 whole entry partner) above

p110δ = p110δ (Homo sapiens, UniProt O00329); assay: PI3K; format: biochemical; conditions: read-out: IC50 against p110δ; HTRF assay
Chain of p110δ (O00329 whole entry): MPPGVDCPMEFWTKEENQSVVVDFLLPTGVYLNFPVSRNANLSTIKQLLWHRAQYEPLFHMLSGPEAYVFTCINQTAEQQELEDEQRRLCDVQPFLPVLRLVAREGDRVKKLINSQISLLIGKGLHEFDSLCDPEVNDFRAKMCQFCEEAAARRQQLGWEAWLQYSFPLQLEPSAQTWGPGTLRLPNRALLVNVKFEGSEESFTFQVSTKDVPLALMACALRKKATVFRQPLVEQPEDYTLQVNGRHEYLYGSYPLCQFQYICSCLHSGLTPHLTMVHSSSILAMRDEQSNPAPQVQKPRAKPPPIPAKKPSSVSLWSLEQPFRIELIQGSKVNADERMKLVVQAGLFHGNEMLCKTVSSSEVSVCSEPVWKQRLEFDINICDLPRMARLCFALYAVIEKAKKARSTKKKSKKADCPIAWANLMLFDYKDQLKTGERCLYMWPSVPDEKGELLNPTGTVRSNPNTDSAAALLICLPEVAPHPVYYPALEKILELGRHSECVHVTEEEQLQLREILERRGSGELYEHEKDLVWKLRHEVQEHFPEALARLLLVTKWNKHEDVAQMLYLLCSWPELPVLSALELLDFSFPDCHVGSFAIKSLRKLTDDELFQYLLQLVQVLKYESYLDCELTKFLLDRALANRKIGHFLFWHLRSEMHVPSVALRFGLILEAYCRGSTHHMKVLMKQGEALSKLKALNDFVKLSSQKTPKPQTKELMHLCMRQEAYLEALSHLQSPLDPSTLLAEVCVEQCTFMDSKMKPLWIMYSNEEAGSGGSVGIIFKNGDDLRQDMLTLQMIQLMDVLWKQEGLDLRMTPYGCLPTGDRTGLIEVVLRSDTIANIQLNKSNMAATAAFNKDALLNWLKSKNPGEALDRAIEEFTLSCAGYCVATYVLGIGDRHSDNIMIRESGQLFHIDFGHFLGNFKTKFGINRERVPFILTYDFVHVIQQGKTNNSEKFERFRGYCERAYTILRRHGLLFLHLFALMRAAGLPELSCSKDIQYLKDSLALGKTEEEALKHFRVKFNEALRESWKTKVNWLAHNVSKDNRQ
Chain of p110δ (P27986 whole entry partner): as the sequence (P27986 whole entry partner) above

HCT-116 xenograft = assay: HCT-116 tumour xenograft efficacy and toxicity; format: in vivo, Rag1−/− or NIH-III mice; conditions: QD×7, BEZ-235 10 mg/kg, A66 100 mg/kg
How it was run: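 HCT-116 xenografts from 5×10^6 cells s.c. in PBS, in SPF Rag1−/− or NIH-III mice. Once-daily i.p. dosing for 7 days from tumours of about 7 mm. Test compound in 20% hydroxypropyl-β-cyclodextrin; reference inhibitor at 10 mg/kg in 10% ethanol; vehicle controls. Caliper volumes by (L×w²)×π/6; daily weights; euthanasia if weight loss exceeded 20%.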

U87MG xenograft = assay: U87MG tumour xenograft efficacy and toxicity; format: in vivo, Rag1−/− or NIH-III mice; conditions: QD×14, BEZ-235 15 mg/kg, A66 100 mg/kg
How it was run: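 U87MG cells (5×10^6, s.c. in PBS) in SPF Rag1−/− or NIH-III mice; treatment started at tumours of about 7 mm. Daily i.p. dosing for 14 days (10 ml/kg, free base). Test compound in 20% hydroxypropyl-β-cyclodextrin; reference inhibitor in 10% ethanol; controls given vehicle. Caliper volume (L×w²)×π/6; daily body weight and toxicity checks; mice killed at >20% weight loss.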

SK-OV-3 xenograft = assay: SK-OV-3 tumour xenograft efficacy and toxicity; format: in vivo, Rag1−/− or NIH-III mice; conditions: QD×21, BEZ-235 15 mg/kg, A66 100 mg/kg
How it was run: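 SPF Rag1−/− or NIH-III mice, 5×10^6 SK-OV-3 cells s.c. in PBS; dosing began at about 7 mm tumours. I.p., 10 ml/kg. Test compound (20% hydroxypropyl-β-cyclodextrin): 100 mg/kg QD×21 or 75 mg/kg BID×16, injections ≥~8 h apart. Reference inhibitor (10% ethanol): 15 mg/kg QD×21. Vehicle controls; 7–8 mice/group. Caliper volume (L×w²)×π/6; daily body weight; final-day TGI; ANOVA-Bonferroni.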

[4] = Plasma pharmacokinetics in mice; format: in vivo, CD-1 mice; conditions: male, CD-1, mouse, ip, 10 mg/kg

SMILES: O=c1cc(N2CCOCC2)oc2c(-c3ccccc3)cccc12 [LY294002]
- inhibition of phosphorylation of Akt/PKB Ser473 and Thr308 ([1]; all cell lines tested): sensitive
- inhibition of insulin-stimulated phosphorylation of Akt/PKB Ser473 and Thr308 [1]: effective

SMILES: Cc1cc(C(C)Nc2ccccc2)c2nc(N3CCOCC3)cc(=O)n2c1 (stereo not shown) [TGX-221]
- inhibitory effects on panel of 110 protein kinases [2]: do not have any major effects
- concentration required to induce reduction in Akt/PKB activation [3]: 2 µM
- inhibition of insulin-stimulated activation of Akt/PKB [1]: partial inhibitory effect
- inhibition of insulin-stimulated phosphorylation of Akt/PKB Ser473 and Thr308 [1]: not inhibited
- pIC50 (p110α E545K): < 6.00
- pIC50 (p110γ): < 5.90
- pIC50 (p110α H1047R): < 6.00
- pIC50 (p110α): < 6.00
- pIC50 (p110δ): 6.89

SMILES: Cc1ccc([N+](=O)[O-])cc1S(=O)(=O)N(C)/N=C/c1cnc2ccc(Br)cn12 [PIK-75]
- inhibitory effects on panel of 110 protein kinases [2]: inhibited a large number of protein kinases
- inhibition of insulin-stimulated activation of Akt/PKB [1]: partial inhibitory effect
- inhibition of insulin-stimulated phosphorylation of Akt/PKB Ser473 and Thr308 [1]: less effective
- pIC50 (p110γ): 7.48

SMILES: Cn1c(=O)n(-c2ccc(C(C)(C)C#N)cc2)c2c3cc(-c4cnc5ccccc5c4)ccc3ncc21 [BEZ-235]
- BWL nadir (%) (HCT-116 xenograft; HCT-116, intraperitoneal): −5.9±1.8%
- Number of deaths/n (HCT-116 xenograft; HCT-116, intraperitoneal): 0/7
- effect on tumour volume (HCT-116 xenograft; HCT-116 xenograft): had no effect
- effect on tumour volume / growth (U87MG xenograft; U87MG xenograft): significantly reduced
- BWL nadir (%) (U87MG xenograft; U87MG, intraperitoneal): −8.4±5.4%
- Number of deaths/n (U87MG xenograft; U87MG, intraperitoneal): 0/5
- body weight loss / tolerability (SK-OV-3 xenograft): moderate body weight loss
- BWL nadir (%) (SK-OV-3 xenograft; intraperitoneal): −9.5±6.6%
- Number of deaths/n (SK-OV-3 xenograft; intraperitoneal): four and 4/7
- AUC [4]: 7.33 µM·h
- Cmax [4]: 1860 nM
- Tmax [4]: 0.25 h
- half-life [4]: 2.73 h

SMILES: Cc1ccccc1-n1c(Cn2cnc3c(N)ncnc32)nc2cccc(C)c2c1=O [IC87114]
- inhibitory effects on panel of 110 protein kinases [2]: do not have any major effects
- inhibition of insulin-stimulated phosphorylation of Akt/PKB Ser473 and Thr308 [1]: not inhibited

SMILES: COC[C@H]1OC(=O)c2coc3c2[C@@]1(C)C1=C(C3=O)[C@@H]2CCC(=O)[C@@]2(C)C[C@H]1OC(C)=O [wortmannin]
- inhibition of insulin-stimulated phosphorylation of Akt/PKB Ser473 and Thr308 [1]: effective
